Test results taken from the RNAGym collection of RNA variant scans (doi:10.1038/s41586-018-0170-7).

B1: tRNA (parent)
chain: GUUCCGUUGGCGUAAUGGUAACGCGUCUCCCUCCUAAGGAGAAGACUGCGGGUUCGAGUCCCGUACGGAACG

Variants of: B1
Assay: yeast fitness, log relative to wild type (ln ratio); higher = fitter; tRNA-Arg(CCU), competitive growth, 37 C, 1 M NaCl
Summary of the method: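 Genotype fitness is expressed as the natural log of its generations over those of the wild type. Each pool of the tRNA-Arg(CCU) variant library, carried on a HIS3 centromeric plasmid in BY4742 lacking the chromosomal gene, came from one of two independent transformations and grew 4 generations in SC-HIS at 30 °C before ~6.5 generations (~26.5 h) in SC-HIS 1M NaCl at 37 °C. Generation numbers used OD-scaled log2 output/input frequencies from 125 bp paired-end Illumina sequencing, combined across replicates by inverse-variance weighting.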

Variant | yeast fitness (ln)
U2C G6U C27U C46U A69G A70G | -0.274
G6A C27U A43C C46U C71U | -0.176
U2G G6A C27U | -0.0425
C66U A69G C71U | -0.166
U2C G6A C27U A43C C46U A69G A70U | -0.122
U2G C46U C66U A69G A70G C71U | -0.114
G1A U2C G6A C46U C66U A69G A70G C71U | -0.0172
U2C C27U A43C C46U C66U A70G C71U | -0.406
G1A U2G G6U C27U A43C C46U A69G A70G | -0.192
G1A U2G G6U C27U A43C A69G A70U C71U | -0.494
U2G C27U A43C C46U A69G C71U | -0.193
G1A G6U C27U C66U A70G | -0.391
G1A U2G G6U C27U C66U A70G C71U | -0.325
U2C G6A C27U A43C C46U C66U A70U | -0.0567
U2G G6A C66U | -0.0956
U2G A43C C46U A69G A70G C71U | -0.12
G6U C46U C66U C71U | -0.183
G1A U2C G6U C66U A70U C71U | -0.095
G1A C27U A43C C46U A70G | -0.147
C66U A70G C71U | -0.0554
G6U A43C C46U | -0.193
U2C G6U C27U A70G | -0.185
G1A G6A A43C A70U | -0.221
U2C A43C C46U A70U C71U | -0.0761

Variant | yeast fitness (ln)
G6A C27U C66U A69G A70G | -0.368
U2G C27U A43C C66A A70G | -0.179
G1A U2G C46U A69G | -0.13
G6A C66A A69G A70G | -0.159
G1A U2C G6U C66A A69G A70G C71U | -0.0278
G1A U2G G6A C27U C46U A69G A70G C71U | -0.332
G1A G6U A43C C46U C66A A69G A70U C71U | -0.301
G1A G6U A43C A69G A70U C71U | -0.524
U2G C27U A43C C46U C66U A69G C71U | -0.394
U2C C27U A43C C66A | -0.155
G1A U2G A43C C46U C66U A69G C71U | -0.404
U2G G6U A43C C66A C71U | -0.324
G1A U2C G6U C46U C66U A70U C71U | -0.203
C66A A69G | -0.0295
G6U C27U C46U C66U A70U C71U | -0.336
U2G G6A C46U C66A A70U C71U | -0.106
G6U A43C C46U C66U A70G C71U | -0.295
U2G A69G | -0.112
U2G A43C C46U A70U C71U | -0.0246
G1A U2G C27U A43C C46U A69G A70G C71U | -0.221
G1A G6U A43C C46U C66U A69G A70G C71U | -0.333
G1A U2G G6U C66U | -0.203
G1A U2G G6A C27U A43C C46U A69G C71U | -0.283
U2G G6U A43C C66U C71U | -0.405

Variant | yeast fitness (ln)
U2C G6U A43C C46U C66U A69G A70U | -0.211
G1A A43C C46U | -0.059
U2G G6U A43C A69G A70U | -0.227
G6U C27U A43C C66U C71U | -0.34
G1A G6U C27U A43C C46U A69G A70U C71U | -0.475
G6U A69G A70G | -0.16
U2G A43C C46U C66A A70U | -0.0637
G1A U2G C27U A43C C66U A70G | -0.315
G1A U2G G6U C27U A43C C46U C66U C71U | -0.526
C27U A43C C46U C66U A69G A70G | -0.211
G1A G6A C66U A70U C71U | -0.216
G1A U2C G6U A70G | -0.113
G6U C27U A43C C46U C66U A70U | -0.322
U2C C27U C46U A70G C71U | -0.0224
G6U C46U C66U A69G A70G C71U | -0.205
C27U A43C A70G | -0.0631
G1A U2C G6U C27U A69G A70G C71U | -0.22
U2G G6U A43C C66U A70G C71U | -0.397
U2G G6U C27U A43C C46U A70G | -0.208
G1A C27U C46U C66U A70U C71U | -0.283
G1A C66U A69G A70G | -0.176
G1A U2G C46U A70U C71U | 0.00364
G1A U2G G6U C27U C46U C66U A69G A70U C71U | -0.462
U2G C27U A43C C66A A69G A70U C71U | -0.477

Variant | yeast fitness (ln)
G1A G6U A43C C66A A69G A70G C71U | -0.348
U2G G6U C27U A43C C66A C71U | -0.39
U2C C27U C46U C66U A70U | -0.0783
C46U A70G | -0.00475
U2G G6U A43C C46U C66U A70G C71U | -0.241
U2C G6A C27U A43C C46U C66U C71U | -0.122
G1A U2G G6A C27U C46U | -0.154
G1A C27U A69G | -0.295
G1A G6A C27U A70G | -0.34
G1A C27U A43C C46U A70U C71U | -0.29
U2C C27U C46U C66U A69G C71U | -0.243
C27U C46U | -0.0139
G1A C46U C66U A70G C71U | -0.493
U2G C46U A70U C71U | -0.0115
G1A U2G C27U C66A C71U | -0.147
G1A U2C A43C A69G C71U | -0.202
G1A U2G G6A A43C A70G | -0.304
G1A U2G C27U C46U | -0.0532
G1A U2C C27U A43C C46U C66A A70U | -0.106
U2G G6U A43C C46U A70U | -0.337
G1A U2G G6U A70G C71U | -0.256
U2C C46U A70U C71U | -0.0871
U2G G6A C46U C66A C71U | -0.134
G1A U2C G6U C27U A43C C66A A70G | -0.299

Variant | yeast fitness (ln)
G1A U2G A43C C46U C66A A69G A70U | -0.252
U2G G6A C27U A43C C66A A69G C71U | -0.379
G1A G6A C27U C46U A70U | -0.164
G1A U2C C27U C46U C66U | -0.144
U2G A43C C46U C66U | -0.14
C27U C66U A70U | -0.0893
U2G G6U A69G | -0.176
U2C G6A A43C C46U C71U | -0.0721
G6U C46U C66A A69G C71U | -0.0515
G1A U2C G6U A43C C46U C66U A70G C71U | -0.267
G1A G6A C46U A69G A70G C71U | -0.129
U2C A43C C46U C66U A70G | -0.0311
G1A U2G G6U A43C C66U A69G A70U C71U | -0.4
G1A U2G G6A A43C C46U C66U A70G | -0.181
U2C G6U C27U A43C C46U A70U | -0.151
G1A U2C G6U C66A A70G | -0.0212
G6A A43C C46U C66U A70U C71U | -0.268
G1A G6U A43C A70G C71U | -0.383
G1A U2C G6U C27U C66U A69G A70U | -0.245
U2G G6A A43C C66U | -0.0762
G1A U2G G6A A43C C66A A69G A70G C71U | -0.253
G1A U2C C27U C46U A70G | -0.0417
G6U A43C A70U | -0.164
G1A U2C G6A A43C A70U | -0.113

Variant | yeast fitness (ln)
G6A A43C C46U C66A A69G A70G C71U | -0.207
C27U A70G C71U | -0.38
G1A C27U A43C C66U A70G C71U | -0.32
U2C A43C C66A A70U C71U | -0.275
U2C G6A A43C C46U A69G A70U C71U | -0.399
G1A C46U A70G C71U | -0.0168
C66U A69G A70U | -0.0858
U2C C46U C66U A70U | -0.2
U2C C27U C66U A69G A70G C71U | -0.529
U2G G6U C27U A70U C71U | -0.227
U2G A43C C46U A70U | 0.00593
U2C G6A C46U A69G A70G C71U | -0.145
G6A C46U A70U C71U | -0.15
U2C G6A C27U A43C C46U C66A A70G | -0.101
G1A G6A C46U A69G A70U | -0.0698
G1A U2C G6A C27U A43C C66U A69G A70G C71U | -0.255
G1A U2G G6A C46U A69G C71U | -0.193
U2G C27U A43C C46U C66U A69G A70U C71U | -0.395
U2C A43C C66U A70U | -0.0776
G1A U2C G6A C27U C46U A69G A70G C71U | -0.489
G1A C46U A69G A70U C71U | -0.359
G1A G6U C27U C66U A70U C71U | -0.461
G1A U2C A43C C46U A69G A70G C71U | -0.00408
G1A G6U C66U C71U | -0.425

Variant | yeast fitness (ln)
G1A U2G A43C A69G A70U C71U | -0.54
G1A G6U C66U A69G A70G C71U | -0.273
U2G G6U C27U A43C C66A A70U C71U | -0.445
U2C A43C C66A A69G A70G | -0.186
G1A A43C | -0.119
G1A U2C G6U C27U C46U C71U | -0.0687
G1A C46U C66U C71U | -0.0203
G1A G6A C27U C66U A69G A70G C71U | -0.442
U2G C46U A69G A70G | -0.131
G1A C66U | -0.0546
U2C G6U C27U A43C C46U C66U A70U C71U | -0.317
U2C C27U A43C C46U C66U C71U | -0.174
C27U C46U A69G A70G | -0.0578
C46U C66A A70U | 0.00705
U2G G6U C46U A70G | -0.104
G1A U2G A43C C46U C66U A69G A70U C71U | -0.341
G1A C27U C46U A69G | -0.304
U2C C46U A69G A70G C71U | -0.0139
G1A U2C G6A C46U C66A A69G A70G C71U | -0.172
G1A U2G G6U A43C C46U C66A C71U | -0.234
U2G A43C C66U A69G A70U C71U | -0.468
G6U C27U A43C C66U A70U | -0.259
G1A U2G G6A C27U C46U C66A A70U C71U | -0.249
